Reference: ChEMBL document CHEMBL1132222, “Lamellarin alpha 20-sulfate, an inhibitor of HIV-1 integrase active against HIV-1 virus in cell culture” (J Med Chem, 1999)
Several values for one entry are separate records, joined by “and”; a condition that tells them apart may be missing. Equal entries are not always repeated. Activity calls are given as the source filed them. The calls are words filed in the database; no cut-off is given here.

Assays:
[1] = molecular target: Human immunodeficiency virus type 1 integrase (Human immunodeficiency virus 1, UniProt Q7ZJM1); assay: Inhibitory activity against integrase as yield of terminal cleavage products
Procedure, shortened: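 Purified HIV-1 integrase incubated with an end-labeled substrate oligonucleotide across a compound titration. Products separated by electrophoresis and visualized by autoradiography; terminal cleavage product quantitated relative to positive control without inhibitor.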

[2] = test system: Human immunodeficiency virus 1; assay: The compound was tested in vitro for inhibition of PIC (preintegrated complexes) from HIV-1 infected cells; format: functional
Procedure, shortened: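 Preintegration complexes isolated from HIV-1-infected cells used as integration source; mixed with naked DNA target and incubated 37 °C for 1 h in presence of compound.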

[3] = test system: Molluscum contagiosum virus; assay: The relaxation activity of MCV topoisomerase was assayed at 170 electrophoresis; No Inhibition; format: functional, organism-based
Procedure, shortened: (§1)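 Type 1B topoisomerase of molluscum contagiosum virus; relaxation of supercoiled plasmid DNA monitored by mobility shift on agarose gel electrophoresis.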

[4] = The compound was tested for toxicity using MTT cytotoxicity assay in Hela cell culture, activity expressed as LD50 value.; format: cell-based; conditions: human, HeLa cells; read-out: LD50 (the source's name)
Procedure, shortened: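 HeLa cells in culture exposed to a range of compound concentrations; viability read out with MTT dye; LD50 derived from the concentration series.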

[5] = test system: Molluscum contagiosum virus; assay: The relaxation activity of MCV topoisomerase was assayed at 100 electrophoresis; No Inhibition; format: functional, organism-based
Procedure, shortened: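 Counterscreen against the type 1B topoisomerase of molluscum contagiosum virus (MCV). Relaxation of supercoiled plasmid DNA was followed by the change in its mobility on agarose gel electrophoresis, with compound present.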

[6] = test system: Molluscum contagiosum virus; assay: The relaxation activity of MCV topoisomerase was assayed at 500 electrophoresis; No Inhibition; format: functional, organism-based; procedure, shortened: as §1

Human immunodeficiency virus type 1 integrase, sequence (Q7ZJM1 whole entry): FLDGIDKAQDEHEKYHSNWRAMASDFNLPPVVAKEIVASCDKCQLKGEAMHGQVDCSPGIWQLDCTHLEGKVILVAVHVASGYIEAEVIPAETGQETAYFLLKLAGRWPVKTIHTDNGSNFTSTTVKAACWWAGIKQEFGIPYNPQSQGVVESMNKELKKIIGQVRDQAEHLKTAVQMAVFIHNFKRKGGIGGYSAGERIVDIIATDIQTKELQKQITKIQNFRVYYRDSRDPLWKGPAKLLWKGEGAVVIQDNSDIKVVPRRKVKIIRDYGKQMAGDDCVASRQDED

## COc1ccc(-c2c3c4cc(OC)c(OS(=O)(=O)O)cc4oc(=O)c3n3ccc4cc(OC)c(OC)cc4c23)cc1O
[1]
  IC50: 16 µM and 22 µM
[2]
  IC50: 88 µM
[3]
  inhibition: inactive
[4]
  CC50: 274 µM

## COc1ccc(-c2c3c4cc(OC)c(O)cc4oc(=O)c3n3ccc4c(OC)c(OC)c(OC)cc4c23)cc1O
[1]
  IC50: 19 µM and 14 µM
[3]
  inhibition: inactive
[4]
  CC50: 28 µM

## COc1ccc(-c2c3n(c4c(=O)oc5cc(O)c(OC)cc5c24)CCc2c-3cc(OC)c(OC)c2OC)cc1O
[1]
  IC50: 27 µM and 24 µM
[5]
  inhibition: inactive
[4]
  CC50: 27 µM

## COc1ccc(-c2c3n(c4c(=O)oc5cc(OS(=O)(=O)O)c(OC)cc5c24)CCc2cc(OC)c(OC)cc2-3)cc1O
[1]
  IC50: 34 µM and 25 µM
[6]
  inhibition: inactive
[4]
  CC50: 145 µM

## COc1ccc(-c2c3c4cc(OC)c(O)cc4oc(=O)c3n3ccc4cc(O)c(OC)cc4c23)cc1O
[1]
  IC50: 18 µM and 19 µM
[5]
  inhibition: inactive
[4]
  CC50: 5 µM

## COc1ccc(-c2c3n(c4c(=O)oc5cc(OS(=O)(=O)O)c(OC)cc5c24)C(O)Cc2c-3cc(OC)c(OC)c2OC)cc1O (centres undefined)
[1]
  IC50: 73 µM and 51 µM
[6]
  inhibition: inactive
[4]
  CC50: 130 µM
